From ChEMBL document CHEMBL1926642, “Relevance of the C-5 position to schweinfurthin induced cytotoxicity” (2011)

Legend:
Assay type in all cases: functional
[1] = system: NCI/ADR-RES; experiment: Growth inhibition of human NCI/ADR-RES cells after 48 hrs by sulforhodamine B assay
[2] = system: OVCAR-4; experiment: Growth inhibition of human OVCAR4 cells after 48 hrs by sulforhodamine B assay; settings: OVCAR-4, 48 h
[3] = system: NCI-H522; experiment: Growth inhibition of human NCI-H522 cells after 48 hrs by sulforhodamine B assay; settings: NCI-H522, 48 h
[4] = system: SK-OV-3; experiment: Growth inhibition of human SKOV3 cells after 48 hrs by sulforhodamine B assay; settings: SK-OV-3, 48 h
[5] = system: ACHN; experiment: Growth inhibition of human ACHN cells after 48 hrs by sulforhodamine B assay
[6] = system: OVCAR-3; experiment: Growth inhibition of human OVCAR3 cells after 48 hrs by sulforhodamine B assay; settings: OVCAR-3, 48 h
[7] = system: SK-MEL-28; experiment: Growth inhibition of human SK-MEL-28 cells after 48 hrs by sulforhodamine B assay; settings: SK-MEL-28, 48 h
[8] = system: RPMI-8226; experiment: Growth inhibition of human RPMI8226 cells after 48 hrs by sulforhodamine B assay; settings: RPMI-8226, 48 h
[9] = system: SNB-19; experiment: Growth inhibition of human SNB19 cells after 48 hrs by sulforhodamine B assay; settings: SNB-19, 48 h
[10] = system: MDA-MB-231; experiment: Growth inhibition of human MDA-MB-231/ATCC cells after 48 hrs by sulforhodamine B assay; settings: MDA-MB-231, 48 h
[11] = system: RXF 393; experiment: Growth inhibition of human RXF393 cells after 48 hrs by sulforhodamine B assay; settings: RXF 393, 48 h
[12] = system: OVCAR-5; experiment: Growth inhibition of human OVCAR5 cells after 48 hrs by sulforhodamine B assay; settings: OVCAR-5, 48 h
[13] = system: HL-60(TB); experiment: Growth inhibition of human HL-60(TB) cells after 48 hrs by sulforhodamine B assay; settings: HL-60, 48 h
Method in brief: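 Run in the NCI 60 cell-line screen as the full 5-dose assay that follows initial single-dose testing; GI50 is read from the dose series.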

[14] = system: NCI-H23; experiment: Growth inhibition of human NCI-H23 cells after 48 hrs by sulforhodamine B assay; settings: NCI-H23, 48 h
[15] = system: LOX IMVI; experiment: Growth inhibition of human LOXIMVI cells after 48 hrs by sulforhodamine B assay
[16] = system: HCT-15; experiment: Growth inhibition of human HCT15 cells after 48 hrs by sulforhodamine B assay; settings: HCT-15, 48 h
[17] = system: HCT-116; experiment: Growth inhibition of human HCT116 cells after 48 hrs by sulforhodamine B assay; settings: HCT-116, 48 h
[18] = system: MOLT-4; experiment: Growth inhibition of human MOLT4 cells after 48 hrs by sulforhodamine B assay; settings: MOLT-4, 48 h
[19] = system: T47D; experiment: Growth inhibition of human T47D cells after 48 hrs by sulforhodamine B assay
[20] = system: SF-539; experiment: Growth inhibition of human SF539 cells after 48 hrs by sulforhodamine B assay; settings: SF-539, 48 h
[21] = system: SN12C; experiment: Growth inhibition of human SN12C cells after 48 hrs by sulforhodamine B assay
[22] = Growth inhibition of human Hs 578T cells after 48 hrs by sulforhodamine B assay
[23] = system: MDA-MB-468; experiment: Growth inhibition of human MDA-MB-468 cells after 48 hrs by sulforhodamine B assay; settings: MDA-MB-468, 48 h
[24] = system: SK-MEL-2; experiment: Growth inhibition of human SK-MEL-2 cells after 48 hrs by sulforhodamine B assay; settings: SK-MEL-2, 48 h
[25] = system: UACC-62; experiment: Growth inhibition of human UACC62 cells after 48 hrs by sulforhodamine B assay; settings: UACC-62, 48 h
[26] = system: SF-268; experiment: Growth inhibition of human SF268 cells after 48 hrs by sulforhodamine B assay; settings: SF-268, 48 h
[27] = system: CCRF-CEM; experiment: Growth inhibition of human CCRF-CEM cells after 48 hrs by sulforhodamine B assay
[28] = system: NCI-H322M; experiment: Growth inhibition of human NCI-H322M cells after 48 hrs by sulforhodamine B assay
[29] = system: HCC 2998; experiment: Growth inhibition of human HCC2998 cells after 48 hrs by sulforhodamine B assay; settings: HCC 2998, 48 h
[30] = system: NCI-H226; experiment: Growth inhibition of human NCI-H226 cells after 48 hrs by sulforhodamine B assay; settings: NCI-H226, 48 h
[31] = system: A498; experiment: Growth inhibition of human A498 cells after 48 hrs by sulforhodamine B assay; settings: A498, 48 h
[32] = system: Malme-3M; experiment: Growth inhibition of human MALME-3M cells after 48 hrs by sulforhodamine B assay
[33] = read-out: pLC50 (the source's name) (converted)

Compound: COCOc1cc(/C=C/c2cc(C=O)c3c(c2)C[C@@H]2C(C)(C)[C@H](O)CC[C@@]2(C)O3)cc(OC)c1C/C=C(\C)CCC=C(C)C
- GI50 [1]: 21.4 µM
- LC50 [1]: > 100 µM
- TGI ([1]; read-out: pTGI (converted)): > 100 µM
- GI50 [2]: 6.92 µM
- LC50 [2]: > 100 µM
- TGI ([2]; read-out: pTGI (converted)): > 100 µM
- GI50 [3]: 18.2 µM
- LC50 [3]: > 100 µM
- TGI ([3]; read-out: pTGI (converted)): > 100 µM
- GI50 [4]: 41.7 µM
- LC50 [4]: > 100 µM
- TGI ([4]; read-out: pTGI (converted)): > 100 µM
- GI50 [5]: 7.94 µM
- LC50 [5]: > 100 µM
- TGI ([5]; read-out: pTGI (converted)): > 100 µM
- GI50 [6]: 27.5 µM
- LC50 [6]: > 100 µM
- TGI ([6]; read-out: pTGI (converted)): > 100 µM
- GI50 [7]: 2.95 µM
- CC50 [7, 33]: > 100 µM
- TGI ([7]; read-out: pTGI (converted)): > 100 µM
- GI50 [8]: 1.17 µM
- LC50 [8]: > 100 µM
- TGI ([8]; read-out: pTGI (converted)): > 100 µM
- GI50 [9]: 16.6 µM
- LC50 [9]: > 100 µM
- TGI ([9]; read-out: pTGI (converted)): > 100 µM
- GI50 [10]: 3.39 µM
- CC50 [10, 33]: > 100 µM
- TGI ([10]; read-out: pTGI (converted)): 15.8 µM
- GI50 [11]: 0.309 µM
- LC50 (50% lethal concentration) [11]: 12.3 µM
- TGI ([11]; read-out: pTGI (converted)): 1.32 µM
- GI50 [12]: 11.7 µM
- LC50 [12]: > 100 µM
- TGI ([12]; read-out: pTGI (converted)): > 100 µM
- GI50 [13]: 3.55 µM
- CC50 [13, 33]: > 100 µM
- TGI ([13]; read-out: pTGI (converted)): 60.3 µM
- GI50 [14]: 11 µM
- LC50 [14]: > 100 µM
- TGI ([14]; read-out: pTGI (converted)): > 100 µM
- GI50 [15]: 3.98 µM
- LC50 [15]: 44.7 µM
- TGI ([15]; read-out: pTGI (converted)): 15.8 µM
- GI50 [16]: 3.31 µM
- LC50 [16]: > 100 µM
- TGI ([16]; read-out: pTGI (converted)): 51.3 µM
- GI50 [17]: 6.61 µM
- LC50 [17]: > 100 µM
- TGI ([17]; read-out: pTGI (converted)): 35.5 µM
- GI50 [18]: 2.82 µM
- LC50 [18]: > 100 µM
- TGI ([18]; read-out: pTGI (converted)): 13.2 µM
- GI50 [19]: 13.5 µM
- LC50 [19]: > 100 µM
- TGI ([19]; read-out: pTGI (converted)): > 100 µM
- GI50 [20]: 0.891 µM
- LC50 [20]: > 100 µM
- TGI ([20]; read-out: pTGI (converted)): 12.9 µM
- GI50 [21]: 14.8 µM
- LC50 [21]: > 100 µM
- TGI ([21]; read-out: pTGI (converted)): > 100 µM
- GI50 [22]: 1.74 µM
- CC50 [22, 33]: > 100 µM
- TGI ([22]; read-out: pTGI (converted)): > 100 µM
- GI50 [23]: 4.9 µM
- LC50 [23]: > 100 µM
- TGI ([23]; read-out: pTGI (converted)): 46.8 µM
- GI50 [24]: 12.9 µM
- LC50 [24]: > 100 µM
- TGI ([24]; read-out: pTGI (converted)): > 100 µM
- GI50 [25]: 4.07 µM
- LC50 (50% lethal concentration) [25]: > 100 µM
- TGI ([25]; read-out: pTGI (converted)): > 100 µM
- GI50 [26]: 11 µM
- LC50 [26]: > 100 µM
- TGI ([26]; read-out: pTGI (converted)): 85.1 µM
- GI50 [27]: 4.37 µM
- LC50 [27]: > 100 µM
- TGI ([27]; read-out: pTGI (converted)): > 100 µM
- GI50 [28]: 89.1 µM
- LC50 [28]: > 100 µM
- TGI ([28]; read-out: pTGI (converted)): > 100 µM
- GI50 [29]: 12.3 µM
- LC50 [29]: > 100 µM
- TGI ([29]; read-out: pTGI (converted)): > 100 µM
- GI50 [30]: 28.2 µM
- LC50 [30]: > 100 µM
- TGI ([30]; read-out: pTGI (converted)): > 100 µM
- GI50 [31]: 7.59 µM
- LC50 [31]: > 100 µM
- TGI ([31]; read-out: pTGI (converted)): > 100 µM
- GI50 [32]: 7.94 µM
- LC50 [32]: > 100 µM
- TGI ([32]; read-out: pTGI (converted)): 95.5 µM
